Shown are actives, neighbours in structure and some others; about 3.1% of the full set was active somewhere.
FN deposition inh – fibronectin deposition inhibition; AH1F fibroblasts, Alexa488-fibronectin deposition fluorescence, overnight; inhibition, % at 12.6 µM; 350,000 compounds, 0.086% hits;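 active = mean inhibition across replicates of 30% or more, regardless of how many single replicates reach that level; inconclusive = mean under 30% yet at least half of replicates reach 30%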;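 note: positive control wells lacked labelled fibronectin entirely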
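test system = AH1F fibroblasts assembling fluorescent fibronectin matrix | quantity = 10000 AH1F cells per well | buffer or medium = DMEM plus 2% serum, read in PBS | doses = single dose, pinned | incubation = 1 h cell attachment, overnight exposure to compound and label | detection = fluorescence at 485 nm excitation, 525 nm emission | read-out basis = inhibition from reduced deposited-fibronectin fluorescence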
FGF22 binding – shifts melting point of recombinant human FGF22 | 340,000 compounds, 1.5% hits | activity (Tm shift, normalised), % at 9.99 µM | recombinant FGF22 thermal shift, SYPRO orange fluorescence; percent of sucrose octasulfate shift, DMSO zero | Q9HCT0;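 active = mean Tm shift, scaled 0 neutral to 100 positive control, at about 1.3% or above, every replicate too, limit read from the data; inconclusive = no clear call, values can overlap the other calls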
Target sequence (Q9HCT0 whole entry, looked up): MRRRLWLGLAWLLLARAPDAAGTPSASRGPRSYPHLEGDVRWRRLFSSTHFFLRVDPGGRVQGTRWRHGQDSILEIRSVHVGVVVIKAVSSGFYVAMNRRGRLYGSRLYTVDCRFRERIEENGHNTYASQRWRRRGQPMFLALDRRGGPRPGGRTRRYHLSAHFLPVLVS
HIV Env fusion – HIV envelope-mediated fusion inhibition | 360,000 compounds, 1.1% hits | HeLa-JRFL Env/CEM21 cell fusion, luciferase | inhibition, % at 12.3 µM | AID 651610;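 active = mean replicate inhibition score of at least 50 and every replicate individually at or above 50; inconclusive = only one of the two criteria met; inactive = mean below 50 and not all replicates reaching 50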;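 note: 0% = plate neutral controls and 100% = maraviroc near 300 nM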
PGC1a acetyl inh – modulators of PGC1a acetylation | U2OS PGC1a acetylation, AlphaScreen anti-acetyl-lysine; with virally co-expressed GCN5 acetyltransferase | inhibition, % at 15.6 µM | 350,000 compounds, 0.17% hits | AID 651687;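 active = every replicate shows inhibition of at least 40%; inconclusive = mean inhibition at least 40% but some replicate below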;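 note: 0% = neutral control wells and 100% = positive control wells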
EWS-Fli block – EWS/Fli transcriptional activity inhibition; A673 NR0B1-luciferase reporter, viability-normalised; inhibition, % at 12.6 µM; 350,000 compounds, 0.67% hits; AID 651661;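 active = mean inhibition of at least 50% after viability correction, with every replicate also passing that limit; inconclusive = mean reaches 50% but only one of two replicates passes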;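 note: firefly luciferase signal divided by Alamar Blue viability fluorescence both relative to DMSO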
PAX8 reporter – lowers PAX8-driven luciferase in RMG-I cells | 360,000 compounds, 1.2% hits | AID 652154 | inhibition, % at 12.6 µM | RMG-I TPO-luciferase reporter, SteadyGlo, 24 h;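 active = mean replicate inhibition at least 60% with every replicate also reaching 60%; inconclusive = only one of the two criteria is met; inactive = mean below 60% and not all replicates reaching 60%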;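 note: luciferase light reporting Pax8 driven TPO promoter activity; plate controls were median of neutral control wells for no effect and mitoxantrone controls for full effect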
The depositor's hits bear a star; i = inactive; ? = inconclusive; . = not tested or not shown; [ ] = dose if it differs, or a comment.

SMILES	FN deposition inh	FGF22 binding	HIV Env fusion	PGC1a acetyl inh	EWS-Fli block	PAX8 reporter
CCOc1ccc(S(=O)(=O)N2CCCCC2)cc1NC(=O)C1CCCC1	1.9	43.5*	40.7	16.9	4.3	-11.3
Cc1noc(C)c1COc1cccc(C(=O)Nc2ccccc2)c1	-9.5	0.2	-1.4	-15.0	-17.0	-11.3
COc1ccc(C(=O)NC(=S)Nc2cc3oc4ccccc4c3cc2OC)cc1	6.2	44.0*	11.5	.	10.7	16.8
C[C@@H](NC(=O)[C@H]1N[C@H]2c3ccc(-c4cncnc4)c(=O)n3C[C@H]2[C@@H]1CO)c1ccccc1	.	0.1	.	.	-7.8	-8.1
CC(=O)c1cccc(NC(=O)CSc2n[nH]c(-c3ccncc3)n2)c1	-2.4	1.7*	.	.	0.8	-10.5
CN1C(=O)c2cc(NS(C)(=O)=O)ccc2OC[C@@H]2O[C@H](CC(=O)NCc3ccc(-c4ccccc4)cc3)CC[C@@H]21	14.3	0.2	52.8[16.7 µM]	.	-36.5	2.2
COc1ccc2c3c([nH]c2c1)[C@H](CO)N(Cc1ccc(Cl)cc1)CC31CN(Cc2nccs2)C1	.	0.0	.	1.0	9.1	-2.7
CC(=O)c1cn(Cc2ccccc2)c(=O)[nH]c1=O	-7.9	43.4*	9.4	8.2	4.0	0.2
Cc1cc(-c2ccccc2)nc(SC(C(=O)O)c2ccccc2)n1 (stereo unspecified)	22.4	43.3*	10.2	-4.6	1.5	5.2
CN(Cc1cc(=O)n2ccsc2n1)c1ccccc1	-3.6	43.7*	6.7	.	-3.6	-4.6
COC(=O)[C@@]1(Cc2ccc(F)cc2)[C@H]2c3cc(C(=O)N4CCCC4)n(CCc4ccccn4)c3C[C@H]2CN1C(=O)c1ccccc1	43.9*	0.1	-44.4	.	2.8	5.1
CCC(=O)N(C)C[C@H]1Oc2cc(C#Cc3ccccc3)ccc2S(=O)(=O)N([C@@H](C)CO)C[C@@H]1C	5.3	0.2	19.6[16.7 µM]	22.2	2.9	23.3
Cc1ccc2c(c1)[C@H]1[C@H](CO2)[C@H](c2ccccc2)[C@]2(C)C(=O)Nc3cc(F)c(F)cc3C(=O)N12	11.5	-0.1	-5.7	.	58.8*	6.0
C[C@@H]1CN([C@@H](C)CO)C(=O)c2cc(NC(=O)NC3CCCCC3)ccc2O[C@@H](C)CCCCO[C@@H]1CN(C)C(=O)Cc1ccccc1	.	0.0	62.0*[16.7 µM]	-2.9	8.5	15.8
C[C@@H]1CN([C@H](C)CO)S(=O)(=O)c2ccc(C#C[C@@H](C)O)cc2O[C@H]1CN(C)Cc1ccc(-c2ccccc2)cc1	.	0.1	.	3.8	37.3	?
COc1ccc(-c2cn(CC[C@H]3CC[C@H](NC(=O)Cc4ccccn4)[C@H](CO)O3)nn2)cc1	.	-0.2	4.6[16.7 µM]	16.6	-8.4	54.9
O=C(COc1ccccc1)Nc1nc(-c2ccc(S(=O)(=O)N3CCOCC3)cc2)cs1	.	.	.	0.8	.	.
CC(=O)N(Cc1ccccc1)Cc1nc2sc(C)c(C)c2c(=O)[nH]1	3.4	43.6*	9.4	-16.1	5.7	14.6
COc1ccc(CN(C)C[C@H]2Oc3c(NS(C)(=O)=O)cccc3C(=O)N([C@@H](C)CO)C[C@@H]2C)cc1	.	-0.1	4.8[16.7 µM]	1.0	.	-2.5
Cc1csc(Nc2ccccc2)[n+]1C	-4.3	0.2	-9.9	15.9	-38.1	-16.1
COc1cc(/C=N/Nc2nncn2N)ccc1OCc1c(C)no[n+]1[O-]	14.0	0.0	-32.1	-14.2	10.3	32.8
C[C@H]1CCCCO[C@@H](CN(C)C(=O)NC2CCCCC2)[C@@H](C)CN([C@@H](C)CO)C(=O)c2cc(NC(=O)Nc3ccc(C(F)(F)F)cc3)ccc2O1	.	-0.7	-9.9[16.7 µM]	11.4	3.3	87.9*
Cc1cccc(-n2c(SCC(=O)NCc3ccco3)nc3ccccc3c2=O)c1	11.1	.	61.5*	.	.	.
COc1ccc2c3c([nH]c2c1)[C@@H](CO)N(C(=O)C1CC1)CC31CCN(S(C)(=O)=O)CC1	.	0.1	-22.8[16.7 µM]	.	-5.6	.
O=C(CCN1C(=O)/C(=C/c2ccccc2)SC1=S)Nc1cccnc1	0.6	0.0	-2.8	.	-5.4	4.6
SMILES	FN deposition inh	FGF22 binding	HIV Env fusion	PGC1a acetyl inh	EWS-Fli block	PAX8 reporter
C[C@H](CO)N1C[C@H](C)[C@@H](CN(C)Cc2ccc(Oc3ccccc3)cc2)Oc2ccc(NC(=O)Cc3cn(C)c4ccccc34)cc2CC1=O	.	0.4	-64.8[16.7 µM]	-19.6	13.8	65.3*
COc1ccccc1-c1nc(SCC(=O)Nc2ccccc2F)n[nH]1	7.3	-0.3	69.6*	.	46.1	28.0
CN(C)C(=O)C[C@@H]1C[C@H]2c3cc(NC(=O)NC4CCCCC4)ccc3O[C@H]2[C@@H](CO)O1	-11.6	0.0	24.3[16.7 µM]	0.5	-6.6	-13.6
Cc1ccc(C(=O)Nc2ccc(CC(=O)O)cc2)o1	-6.0	.	-19.3	.	.	.
CCS(=O)(=O)Nc1ccc2c(c1)C(=O)N(C)[C@H]1CC[C@@H](CC(=O)NCc3ccc(OC)cc3)O[C@H]1CO2	-1.2	-0.1	.	-5.7	-1.1	1.5
C[C@H]1CCCCO[C@H](CN(C)C(=O)Nc2cccc3ccccc23)[C@@H](C)CN([C@@H](C)CO)C(=O)c2cc(NS(=O)(=O)c3ccccc3)ccc2O1	-5.1	-0.4	26.9[16.7 µM]	-8.0	27.1	71.6*
COc1ccc(Cl)cc1CC1(C)C(=O)Nc2ccc(S(=O)(=O)NC3CCCCC3)cc21 (stereo unspecified)	4.7	0.5	92.8*	-30.4	-6.6	14.0
COc1ccc(-c2nc3ccccc3s2)cc1	-12.8	0.0	-48.9	.	79.1*	3.3
O=C(CSc1nc2ccccc2c(=O)n1-c1ccccc1F)Nc1ccc2c(c1)CCC2	31.4*	0.0	19.7	1.5	9.2	28.5
O=C(NCC[C@@H]1CC[C@H](NS(=O)(=O)c2ccc(Cl)cc2)[C@H](CO)O1)c1ccc2c(c1)OCO2	.	-0.1	.	-1.5	.	.
COC(=O)c1ccc(COc2ccc(F)cc2)o1	1.3	0.0	0.3	3.8	1.8	-11.3
COCC(=O)N(C)C[C@H]1Oc2cc(C3=CCCCC3)ccc2S(=O)(=O)N([C@@H](C)CO)C[C@H]1C	.	-0.2	-5.6[16.7 µM]	1.8	-12.6	.
CCCNC1=C(N(C(C)=O)c2cccc(F)c2)C(=O)c2ccccc2C1=O	13.9	-0.1	78.1*	8.1	6.8	108.8*
COc1ccccc1CC(=O)NNC(=O)c1cccs1	2.7	43.7*	6.0	-10.5	-2.5	12.8
COc1cccc(-c2cc(NC=O)c3ncc(-c4cc(OC)c(OC)c(OC)c4)n3c2)c1	4.4	0.1	-269.0	-47.4	52.6*	26.2
O=C(/C=C/c1ccccc1)NC(NC(=S)Nc1ccc(Cl)cc1Cl)C(Cl)(Cl)Cl (stereo unspecified)	.	.	.	-16.2	.	.
CCCn1c(SCC(=O)Nc2cccc(C)n2)nc2c1c(=O)n(C)c(=O)n2C	-10.5	43.1*	32.4	4.3	-5.4	16.7
O=S(=O)(c1ccc2[nH]ccc2c1)N1CCCCCC1	3.7	0.1	-7.2	68.0*	2.3	8.2

High-throughput results as filed in PubChem BioAssay.
